Legend:
[1] = Clearance in iv dosed rat by cassette studies; type: ADME, organism-based; conditions: in vivo
Outline: (§1)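 Rat PK from intravenous cassette dosing, in which several compounds are given together in one IV administration, followed by plasma sampling to derive clearance, Vdss and elimination half-life.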

[2] = Volume of distribution at steady state in iv dosed rat by cassette studies; type: ADME, organism-based; conditions: in vivo, read-out: Vdss; outline: as §1
[3] = Half life in iv dosed rat by cassette studies; type: ADME, organism-based; conditions: in vivo; outline: as §1
[4] = Half life in iv dosed dog by cassette studies; type: ADME, organism-based, Canis lupus familiaris; conditions: in vivo
Outline: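 Dog half-life from intravenous cassette dosing, with compounds co-administered IV and plasma sampled for elimination t1/2.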

[5] = Half life in Beagle dog at 0.5 mg/kg, iv; type: ADME, organism-based, Canis lupus familiaris; parameters: dose 0.5 mg/kg, route intravenous; conditions: in vivo
Outline: (§2)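 Single-dose pharmacokinetics in male animals, with rats being Sprague Dawley. IV dosing was 0.5 mg/kg (rat N = 2, dog N = 3). Oral dosing was 3 mg/kg (rat N = 3, dog N = 2). Plasma was sampled to derive Cmax, Tmax, AUCinf, clearance, Vdss and t1/2, and oral bioavailability (F) was calculated from the PO versus IV exposure.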

[6] = AUC (infinity) in Sprague-Dawley rat at 3 mg/kg, po; type: ADME, organism-based; parameters: dose 3 mg/kg, route oral, time infinity; conditions: plasma; outline: as §2
[7] = Absolute oral bioavailability in Beagle dog at 3 mg/kg; type: ADME, organism-based, Canis lupus familiaris; conditions: in vivo; outline: as §2
[8] = Volume of distribution at steady state in Sprague-Dawley rat at 0.5 mg/kg, iv; type: ADME, organism-based; parameters: dose 0.5 mg/kg, route intravenous; conditions: in vivo, read-out: Vdss; outline: as §2
[9] = Absolute oral bioavailability in Sprague-Dawley rat at 3 mg/kg; type: ADME, organism-based; conditions: in vivo; outline: as §2
[10] = Clearance in Sprague-Dawley rat at 0.5 mg/kg, iv; type: ADME, organism-based; parameters: dose 0.5 mg/kg, route intravenous; conditions: in vivo; outline: as §2
[11] = Volume of distribution at steady state in Beagle dog at 0.5 mg/kg, iv; type: ADME, organism-based, Canis lupus familiaris; parameters: dose 0.5 mg/kg, route intravenous; conditions: in vivo, read-out: Vdss; outline: as §2
[12] = AUC (infinity) in Sprague-Dawley rat at 0.5 mg/kg, iv; type: ADME, organism-based; parameters: time infinity, dose 0.5 mg/kg, route intravenous; conditions: plasma; outline: as §2
[13] = Cmax in Beagle dog at 3 mg/kg, po; type: ADME, organism-based, Canis lupus familiaris; parameters: dose 3 mg/kg, route oral; conditions: in vivo; outline: as §2
[14] = AUC (infinity) in Beagle dog at 0.5 mg/kg, iv; type: ADME, organism-based, Canis lupus familiaris; parameters: time infinity, dose 0.5 mg/kg, route intravenous; conditions: plasma; outline: as §2
[15] = AUC (infinity) in Beagle dog at 3 mg/kg, po; type: ADME, organism-based, Canis lupus familiaris; parameters: time infinity, dose 3 mg/kg, route oral; conditions: plasma; outline: as §2
[16] = Clearance in Beagle dog at 0.5 mg/kg, iv; type: ADME, organism-based, Canis lupus familiaris; parameters: dose 0.5 mg/kg, route intravenous; conditions: in vivo; outline: as §2
[17] = Tmax in Sprague-Dawley rat at 3 mg/kg, po; type: ADME, organism-based; parameters: dose 3 mg/kg, route oral; conditions: in vivo; outline: as §2
[18] = Half life in Sprague-Dawley rat at 0.5 mg/kg, iv; type: ADME, organism-based; parameters: dose 0.5 mg/kg, route intravenous; conditions: in vivo; outline: as §2
[19] = Tmax in Beagle dog at 3 mg/kg, po; type: ADME, organism-based, Canis lupus familiaris; parameters: dose 3 mg/kg, route oral; conditions: in vivo; outline: as §2
[20] = Cmax in Sprague-Dawley rat at 3 mg/kg, po; type: ADME, organism-based; parameters: dose 3 mg/kg, route oral; conditions: in vivo; outline: as §2
[21] = Half life in iv dosed rat by singleton studies; type: ADME, organism-based; conditions: in vivo
Outline: (§3)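 Rat PK from intravenous singleton dosing, in which each compound is given alone IV, followed by plasma sampling to derive clearance, Vdss and elimination half-life.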

[22] = Volume of distribution at steady state in iv dosed rat by singleton studies; type: ADME, organism-based; conditions: in vivo, read-out: Vdss; outline: as §3
[23] = Clearance in iv dosed rat by singleton studies; type: ADME, organism-based; conditions: in vivo; outline: as §3
[24] = Half life in iv dosed dog by singleton studies; type: ADME, organism-based, Canis lupus familiaris; conditions: in vivo
Outline: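 Dog half-life from intravenous singleton dosing, with each compound given alone IV and plasma sampled for elimination t1/2.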

SMILES	clearance [1] [mL/min/kg]	Vd [2] [L/kg]	half-life [3] [h]	also measured
O=C(Nc1ccc(-n2ccccc2=O)cn1)[C@H]1C[C@](O)(c2ccccc2C(F)(F)F)CN1C(=O)Nc1ccc(Cl)cc1	2.89	0.393	1.9	half-life [4]: 1 h
O=C(Nc1ccc(-n2ccccc2=O)cn1)[C@H]1C[C@](O)(c2ccc(F)cc2)CN1C(=O)Nc1ccc(Cl)cc1	9.44	1.97	1.8	
O=C(Nc1ccc(-n2ccccc2=O)cn1)[C@H]1C[C@](O)(c2ccc(F)cc2F)CN1C(=O)Nc1ccc(Cl)cc1	7.64	1.81	3.3	half-life [5]: 12.6 h; AUC(0-inf) [6]: 1010 ng·h/mL; bioavailability [7]: 24%; Vd [8]: 2.4 L/kg; bioavailability [9]: 19%; clearance [10]: 9.5 mL/min/kg; Vd [11]: 2 L/kg; AUC(0-inf) [12]: 978 ng·h/mL; Cmax [13]: 397 ng/mL; AUC(0-inf) [14]: 4870 ng·h/mL; AUC(0-inf) [15]: 6450 ng·h/mL; clearance [16]: 2.1 mL/min/kg; Tmax [17]: 1.7 h; half-life [18]: 3.3 h; Tmax [19]: 2 h; half-life [4]: 7.3 h; Cmax [20]: 236 ng/mL
Cc1cccc([C@@]2(O)C[C@H](C(=O)Nc3ccc(-n4ccccc4=O)cn3)N(C(=O)Nc3ccc(Cl)cc3)C2)c1	6.78	0.438	1.4	
CO[C@@H]1C[C@H](C(=O)Nc2ccc(-n3ccccc3=O)cn2)N(C(=O)Nc2ccc(Cl)cc2)C1			2	
CC[C@@]1(O)C[C@H](C(=O)Nc2ccc(-n3ccccc3=O)cc2F)N(C(=O)Nc2ccc(Cl)cc2)C1			2.4	
O=C(Nc1ccc(-n2ccccc2=O)cc1F)[C@H]1C[C@](O)(c2ccccc2)CN1C(=O)Nc1ccc(Cl)cc1				half-life [21]: 4 h
O=C(Nc1ccc(-n2ccccc2=O)cn1)[C@H]1C[C@](O)(c2ccccc2)CN1C(=O)Nc1ccc(Cl)cc1			2.9	Vd [22]: 1.49 L/kg; half-life [4]: 2.9 h; clearance [23]: 6.73 mL/min/kg
CC[C@@]1(O)C[C@H](C(=O)Nc2ccc(-n3cccc(C)c3=O)cc2F)N(C(=O)Nc2ccc(Cl)cc2)C1			5.2	
CC[C@@]1(OC)C[C@H](C(=O)Nc2ccc(-n3ccccc3=O)cc2F)N(C(=O)Nc2ccc(Cl)cc2)C1			1.7	
CO[C@@H]1C[C@H](C(=O)Nc2ccc(-n3ccccc3=O)cc2F)N(C(=O)Nc2ccc(Cl)cc2)C1 [ERIBAXABAN]			2.6	half-life [24]: 4.9 h; Vd [22]: 1.1 L/kg; half-life [21]: 2 h; clearance [23]: 12 mL/min/kg

Second part, led by results:

clearance [1] [mL/min/kg]	Vd [2] [L/kg]	half-life [3] [h]	SMILES	also measured
13.1	1.6	2.1	O=C(Nc1ccc(-n2ccccc2=O)cn1)[C@H]1C[C@](O)(c2ccc(F)c(F)c2)CN1C(=O)Nc1ccc(Cl)cc1	half-life [4]: 2.1 h
10.3	1.58	1.8	Cc1ccc([C@@]2(O)C[C@H](C(=O)Nc3ccc(-n4ccccc4=O)cn3)N(C(=O)Nc3ccc(Cl)cc3)C2)cc1	
4.16	0.923	2.9	O=C(Nc1ccc(-n2ccccc2=O)cn1)[C@H]1C[C@](O)(c2ccccc2Cl)CN1C(=O)Nc1ccc(Cl)cc1	half-life [4]: 0.8 h
		1.4	CCO[C@]1(CC)C[C@H](C(=O)Nc2ccc(-n3ccccc3=O)cc2F)N(C(=O)Nc2ccc(Cl)cc2)C1	
		1.6	Cc1cccn(-c2ccc(NC(=O)[C@H]3C[C@@](C)(O)CN3C(=O)Nc3ccc(Cl)cc3)c(F)c2)c1=O	
		1.7	CO[C@]1(C)C[C@H](C(=O)Nc2ccc(-n3ccccc3=O)cc2F)N(C(=O)Nc2ccc(Cl)cc2)C1	
5.12	0.468	1.3	Cc1ccccc1[C@@]1(O)C[C@H](C(=O)Nc2ccc(-n3ccccc3=O)cn2)N(C(=O)Nc2ccc(Cl)cc2)C1	

Source: ChEMBL document CHEMBL1153922, “Exploration of 4,4-disubstituted pyrrolidine-1,2-dicarboxamides as potent, orally active Factor Xa inhibitors with extended duration of action” (Bioorg Med Chem, 2009)
